Drawing on ChEMBL document CHEMBL1141276, “Cytotoxic and Antihaptotactic beauvericin analogues from precursor-directed biosynthesis with the insect pathogen Beauveria bassiana ATCC 7159” (J Nat Prod, 2007), this text covers Ratio and IC50 for 7 compounds.

In general, IC50 refers to the midpoint of a concentration-inhibition curve.

A short description of experiment [1]: Ratio of cytotoxic IC50 to antihaptotactic IC50 in PC-3M cells. It is filed as functional, Homo sapiens. The gist of the method: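 Index computed as the MTT cytotoxicity IC50 divided by the wound-healing antihaptotactic IC50. Both IC50s were measured in PC-3M cells, each averaged from 2–4 independent experiments with 4 replicates.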
Experiment [2] is described as follows: Cytotoxicity against human PC-3M cells by MTT assay. The format is functional, cell-based. The method, boiled down:
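Tetrazolium (MTT) cytotoxicity assay on monolayers of the metastatic prostate cancer line PC-3M. The result is given as IC50 in µM, averaged from 2–4 independent experiments with 4 replicates each.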

Experiment [3] in a line: Antihaptotactic activity in human PC-3M cells assessed as inhibition of cell migration by wound healing assay. It is filed as functional, cell-based. The method, boiled down: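 Wound-healing (scratch) migration assay on a PC-3M monolayer, with the wound closure quantified. The result is the IC50 for inhibition of migration in µM, averaged from 2–4 independent experiments with 4 replicates each.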

Turning to `CC[C@H]1OC(=O)[C@H](Cc2ccccc2)N(C)C(=O)[C@@H](C(C)C)OC(=O)[C@H](Cc2ccccc2)N(C)C(=O)[C@@H](C(C)C)OC(=O)[C@H](Cc2ccccc2)N(C)C1=O` [BEAUVERICIN G1], the Ratio in experiment [1] is 1.3. Also, the concentration for half-maximal inhibition (IC50) in experiment [2] stood at 5 µM; in experiment [3], 3.8 µM.
For `CC[C@H]1OC(=O)[C@H](Cc2ccccc2)N(C)C(=O)[C@@H](CC)OC(=O)[C@H](Cc2ccccc2)N(C)C(=O)[C@@H](C(C)C)OC(=O)[C@H](Cc2ccccc2)N(C)C1=O` [BEAUVERICIN G2], in that order: 1.4, 10.4 µM and 7.6 µM.
Consider `CC[C@H]1OC(=O)[C@H](Cc2ccccc2)N(C)C(=O)[C@@H](CC)OC(=O)[C@H](Cc2ccccc2)N(C)C(=O)[C@@H](CC)OC(=O)[C@H](Cc2ccccc2)N(C)C1=O` [BEAUVERICIN G3], for which the Ratio in experiment [1] worked out at 0.9. In addition, the IC50 in experiment [2] turned out to be 16.3 µM; in experiment [3] it was 17.2 µM.
The matching figures for `CC(C)[C@H]1OC(=O)[C@H](Cc2cccc(F)c2)N(C)C(=O)[C@@H](C(C)C)OC(=O)[C@H](Cc2ccccc2)N(C)C(=O)[C@@H](C(C)C)OC(=O)[C@H](Cc2ccccc2)N(C)C1=O` [BEAUVERICIN H1]: 2.3, 7.4 µM and 3.2 µM.
For the compound `CC(C)[C@H]1OC(=O)[C@H](Cc2cccc(F)c2)N(C)C(=O)[C@@H](C(C)C)OC(=O)[C@H](Cc2cccc(F)c2)N(C)C(=O)[C@@H](C(C)C)OC(=O)[C@H](Cc2ccccc2)N(C)C1=O` [BEAUVERICIN H2], the Ratio in experiment [1] came to 1.9. Further, the IC50 in experiment [2] came to 6.2 µM; in experiment [3], 3.2 µM.
As for `CC(C)[C@H]1OC(=O)[C@H](Cc2cccc(F)c2)N(C)C(=O)[C@@H](C(C)C)OC(=O)[C@H](Cc2cccc(F)c2)N(C)C(=O)[C@@H](C(C)C)OC(=O)[C@H](Cc2cccc(F)c2)N(C)C1=O` [BEAUVERICIN H3], the Ratio in experiment [1] was 1.4. Also, the IC50 in experiment [2] is 4.4 µM; in experiment [3], 3.2 µM.
For `CC(C)[C@@H]1OC(=O)[C@@H](Cc2ccccc2)N(C)C(=O)[C@H](C(C)C)OC(=O)[C@@H](Cc2ccccc2)N(C)C(=O)[C@H](C(C)C)OC(=O)[C@@H](Cc2ccccc2)N(C)C1=O` [BEAUVERICIN], in that order: 2.3, 8 µM and 3.5 µM.
